This note sets out measurements from ChEMBL document CHEMBL1125894, “Dual-action cephalosporins: cephalosporin 3'-quaternary ammonium quinolones” (1991).

Converted amounts (≈) assume the structure as drawn.

Assay [1] deals with Staphylococcus aureus. Briefly: In vivo activity in murine against Staphylococcus aureus 753(MR) infection after sc administration. It counts as functional. An outline of the steps:
(§1)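 Mouse protection test in CD1 Swiss albino mice (18–20 g). Mice were infected intraperitoneally with 0.5 mL of a diluted bacterial suspension, then treated within 5 min with one 1.0 mL subcutaneous dose at the dorsal base of the neck. Doses ranged from 0.05 to 250 mg/kg, with six mice per group. ED50 was calculated by the Reed–Muench method.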

Assay [2] concerns Serratia marcescens. Put plainly: In vitro antibacterial activity against Serratia marcescens SM. The class given is functional. The essentials:
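Serial 2-fold dilutions in the NCCLS broth microdilution method for aerobic nonfastidious organisms, with an 18-h incubation. The value is reported as the minimum inhibitory concentration (MIC).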

Assay [3] deals with Streptococcus pneumoniae. Put plainly: In vivo activity in murine against Streptococcus pneumoniae 6301 infection after sc administration. The class given is functional. An outline of the steps:
as §1

Assay [4] relates to Serratia marcescens. Put plainly: In vivo activity in murine against Serratia marcescens SM infection after sc administration. It counts as functional. The essentials: as §1
For assay [5], the target named is T1, Penicillin-binding protein 1B (Escherichia coli K-12) (UniProt P02919).
T1 sequence (whole entry): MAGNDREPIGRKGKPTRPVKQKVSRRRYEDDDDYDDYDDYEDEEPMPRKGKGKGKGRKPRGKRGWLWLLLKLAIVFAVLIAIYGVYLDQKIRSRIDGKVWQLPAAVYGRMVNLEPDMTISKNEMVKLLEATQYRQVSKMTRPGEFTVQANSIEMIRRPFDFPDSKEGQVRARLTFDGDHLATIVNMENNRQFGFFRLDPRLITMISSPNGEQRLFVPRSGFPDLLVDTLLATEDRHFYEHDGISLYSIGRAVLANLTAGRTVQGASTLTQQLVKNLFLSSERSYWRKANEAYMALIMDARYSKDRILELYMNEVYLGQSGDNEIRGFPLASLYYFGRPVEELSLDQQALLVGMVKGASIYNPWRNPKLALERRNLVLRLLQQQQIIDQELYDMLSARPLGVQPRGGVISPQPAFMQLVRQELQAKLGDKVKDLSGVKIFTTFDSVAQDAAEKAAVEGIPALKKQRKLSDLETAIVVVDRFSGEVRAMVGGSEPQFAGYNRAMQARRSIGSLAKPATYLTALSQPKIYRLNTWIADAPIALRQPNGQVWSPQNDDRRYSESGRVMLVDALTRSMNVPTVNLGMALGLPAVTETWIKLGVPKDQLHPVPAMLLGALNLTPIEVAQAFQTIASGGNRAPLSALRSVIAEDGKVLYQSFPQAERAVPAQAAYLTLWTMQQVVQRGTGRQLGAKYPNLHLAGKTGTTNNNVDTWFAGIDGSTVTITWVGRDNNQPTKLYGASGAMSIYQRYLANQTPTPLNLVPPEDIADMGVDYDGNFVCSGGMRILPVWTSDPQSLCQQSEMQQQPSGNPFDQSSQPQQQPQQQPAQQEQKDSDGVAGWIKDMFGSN
Put plainly: Concentration required for 90% inhibition against 90 kDa penicillin-binding protein 1b binding using [14C]-Pen G as the radioligand. The essentials:
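Solubilized membranes from sonicated E. coli DC-0 were used. PBP binding was measured as inhibition of [14C]penicillin G binding to each PBP.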

Broadly, the ED50 is the midpoint of the dose-response relation. Higher therefore signals a need for a large dose. For orientation: MIC means the smallest concentration in the dilution series that meets the test's criterion for growth inhibition. Read a low MIC as greater potency. As to `CC(C)(O/N=C(\C(=O)N[C@@H]1C(=O)N2C(C(=O)[O-])=C(C[N+]3(C)CCN(c4c(F)cc5c(=O)c(C(=O)O)cn(CCF)c5c4F)CC3)CS[C@H]12)c1csc(N)n1)C(=O)O`, the ED50 in assay [1] was determined as 44 mg/kg; in assay [3], 8 mg/kg; in assay [4], 8 mg/kg. Also, inhibition of growth in assay [2] (MIC) required 1 µg/mL (≈ 1.19 µM). For the same molecule, in assay [5], the Concentration amounted to 30 µg/mL.
